The subject of series [1] is Staphylococcus aureus. Nature of the series: Bactericidal activity against Staphylococcus aureus ATCC 29213 preincubated 16 to 20 hrs followed by subculturing and measured after over night. Type of series: functional. An outline of the steps:
(§1)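 MBC by CLSI broth microdilution on the same strain panel: S. aureus ATCC 43300, ATCC 29213, clinical isolates AD3 and 144, E. coli ATCC 25922; ATCC 43300 served as QC strain.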

In series [2] the test system is Staphylococcus aureus. Briefly: Antibacterial activity against Staphylococcus aureus 144 after 24 hrs by CLSI based broth micro dilution method. Type of series: functional. An outline of the steps: (§2)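 Broth microdilution run per CLSI. MRSA ATCC 43300 served as the QC strain, with the CLSI QC range as reference. S. aureus AD3 and 144 are clinical isolates from Guangdong Province. Pleuromutilin and tiamulin were run as reference drugs.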

Series [3] deals with Staphylococcus aureus. Nature of the series: Antibacterial activity against Staphylococcus aureus AD3 after 24 hrs by CLSI based broth micro dilution method. Type of series: functional. Put shortly: (§3)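 CLSI broth microdilution MIC against S. aureus ATCC 43300 (MRSA), ATCC 29213, clinical isolates AD3 and 144 (Guangdong Province), and E. coli ATCC 25922; ATCC 43300 served as QC strain, with the CLSI quality control range as reference.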

The test system of series [4] is Staphylococcus aureus. Briefly: Antibacterial activity against methicillin-resistant Staphylococcus aureus ATCC 43300 after 24 hrs by CLSI based broth micro dilution method. Type of series: functional. Put shortly: as §2
The test system of series [5] is Staphylococcus aureus. Briefly: Antibacterial activity against methicillin-resistant Staphylococcus aureus ATCC 43300 assessed as post antibacterial effect at 4 time of MIC concentration preincubated for 2 hrs followed by compound washout further incubated with fresh medium and measured for 6 hrs. Type of series: functional.
Series [6] deals with Staphylococcus aureus. Nature of the series: Bactericidal activity against Staphylococcus aureus 144 preincubated 16 to 20 hrs followed by subculturing and measured after over night. Type of series: functional. An outline of the steps:
as §1

In series [7] the test system is Staphylococcus aureus. Nature of the series: Antibacterial activity against Staphylococcus aureus ATCC 29213 after 24 hrs by CLSI based broth micro dilution method. Type of series: functional. Put shortly: as §2
Series [8] deals with Staphylococcus aureus. Briefly: Antibacterial activity against methicillin-resistant Staphylococcus aureus ATCC 43300 assessed as post antibacterial effect at 2 time of MIC concentration preincubated for 2 hrs followed by compound washout further incubated with fresh medium and measured for 6 hrs. Type of series: functional.
Series [9] relates to Staphylococcus aureus. Nature of the series: Antibacterial activity against methicillin-resistant Staphylococcus aureus ATCC 43300 infected in ICR/Swiss mouse systemic infection model assessed as survival rate at 30 mg/kg, ip after 7 days relative to control. Type of series: functional. Conditions: ATCC 43300, ip, 168 h, time 7 day. Put shortly: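 MRSA systemic infection model in mice. Dose 30 mg/kg with tiamulin as comparator and an untreated infected control. Survival was recorded after 7 days of administration.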

In series [10] the test system is Staphylococcus aureus. Nature of the series: Antibacterial activity against methicillin-resistant Staphylococcus aureus ATCC 43300 infected in ICR/Swiss mouse model of neutropenic thigh infection assessed as reduction in bacterial load at 20 mg/kg, iv and measured after 24 hrs. Type of series: functional. Put shortly: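 Mice made neutropenic by intraperitoneal cyclophosphamide; the negative control group received 0.9% saline intraperitoneally. Thigh muscle was inoculated with about 10^7 CFU/mL MRSA. Dose 20 mg/kg, with tiamulin as comparator and an untreated control. Read-out was thigh bacterial load (log10 CFU/g), n = 6/group.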

Series [11] deals with Staphylococcus aureus. Briefly: Bactericidal activity against methicillin-resistant Staphylococcus aureus ATCC 43300 preincubated 16 to 20 hrs followed by subculturing and measured after over night. Type of series: functional. Put shortly: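 MBC determined by the CLSI broth microdilution method against MRSA ATCC 43300, with ATCC 43300 also serving as the QC strain. Pleuromutilin and tiamulin were reference drugs.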

Series [12] has as its system Staphylococcus aureus. Nature of the series: Bactericidal activity against Staphylococcus aureus AD3 preincubated 16 to 20 hrs followed by subculturing and measured after over night. Type of series: functional. Put shortly: as §1
Series [13] deals with Escherichia coli. Briefly: Antibacterial activity against Escherichia coli ATCC 25922 after 24 hrs by CLSI based broth micro dilution method. Type of series: functional. Put shortly:
as §3

Series [14] deals with Staphylococcus aureus. Briefly: Bactericidal activity against methicillin-resistant Staphylococcus aureus ATCC 43300 assessed as reduction in bacterial growth at MIC concentration preincubated up to 24 hrs followed by subculturing and measured after 20 hrs by time-kill assay. Type of series: functional, organism-based. Conditions: time hrs <=44.
For series [15], the system named is Staphylococcus aureus. Nature of the series: Bactericidal activity against methicillin-resistant Staphylococcus aureus ATCC 43300 assessed as reduction in bacterial growth at > 4 time of MIC concentration preincubated up to 24 hrs followed by subculturing and measured after 20 hrs by time-kill assay. More on the design: scale not given: the % may be the effect or the level left. Type of series: functional. Conditions: time hrs <=44.

The subject of series [16] is Escherichia coli. Nature of the series: Bactericidal activity against Escherichia coli ATCC 25922 preincubated 16 to 20 hrs followed by subculturing and measured after over night. Type of series: functional. Put shortly:
as §1

Series [17] is described as follows: Ratio of MBC for bactericidal activity against methicillin-resistant Staphylococcus aureus ATCC 43300 to MIC for antibacterial activity against methicillin-resistant Staphylococcus aureus ATCC 4330. Type of series: functional.
A short description of series [18]: Inhibition of CYP450 (unknown origin). Type of series: ADME, Homo sapiens.
The target in the next series is Cytochrome P450 3A4 (Homo sapiens, UniProt P08684). Briefly: Inhibition of CYP3A4 in human liver microsomes using testosterone as substrate preincubated for 5 mins followed by NADPH addition and measured after 5 mins by LC-MS/MS analysis. Type of series: ADME. On the technique in general: Liver microsomes are vesicles of endoplasmic reticulum, rich in cytochrome P450 enzymes.

Another series concerns RAW264.7. Briefly: Cytotoxicity against mouse RAW264.7 cells assessed as reduction in cell viability at 8 ug/ml after 16 hrs by MTT assay. Type of series: cell-based. Conditions: raw264.7, 16 h, dose 8 µg/ml. An outline of the steps:
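RAW 264.7 macrophage viability read by MTT assay after exposure at 8 μg/mL.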
(Tetrazolium assays rely on reduction of a dye to a coloured formazan, in cell work by metabolically active cells.)

Values after ≈ are worked out from the molar mass of the structure shown. Active and inactive are the calls of the source.

Chain of Cytochrome P450 3A4 (P08684 whole entry): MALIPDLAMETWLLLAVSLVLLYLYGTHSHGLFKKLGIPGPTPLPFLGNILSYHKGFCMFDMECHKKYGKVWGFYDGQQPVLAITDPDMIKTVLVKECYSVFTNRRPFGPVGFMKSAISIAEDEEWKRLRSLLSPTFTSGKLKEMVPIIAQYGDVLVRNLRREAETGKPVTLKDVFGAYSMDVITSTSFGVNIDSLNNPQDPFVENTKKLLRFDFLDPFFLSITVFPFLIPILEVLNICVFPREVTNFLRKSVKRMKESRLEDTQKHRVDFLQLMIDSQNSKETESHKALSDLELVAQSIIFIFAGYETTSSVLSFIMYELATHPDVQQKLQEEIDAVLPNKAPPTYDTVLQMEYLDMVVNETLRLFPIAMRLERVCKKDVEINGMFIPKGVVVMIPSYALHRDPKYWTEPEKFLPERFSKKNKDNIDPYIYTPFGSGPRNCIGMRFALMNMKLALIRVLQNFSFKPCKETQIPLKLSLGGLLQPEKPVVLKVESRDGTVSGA

In the case of `C=C[C@]1(C)C[C@@H](OC(=O)CSCCN(CC)CC)[C@]2(C)[C@H](C)CC[C@]3(CCC(=O)[C@H]32)[C@@H](C)[C@@H]1O` [TIAMULIN], the MBC (commonly the smallest concentration meeting the test's criterion for killing) with Staphylococcus aureus [1] was determined as 1 µg/mL (≈ 2.03 µM); with Staphylococcus aureus [6] it was 2 µg/mL (≈ 4.05 µM); against Staphylococcus aureus [11], 1 µg/mL (≈ 2.03 µM); with Staphylococcus aureus [12] it was 2 µg/mL (≈ 4.05 µM). Moreover, the minimal inhibitory concentration (MIC) – broadly, the lowest concentration that inhibits growth of the organism – was found to be 1 µg/mL (≈ 2.03 µM) with Staphylococcus aureus [2], 1 µg/mL (≈ 2.03 µM) against Staphylococcus aureus [3], 0.5 µg/mL (≈ 1.01 µM) with Staphylococcus aureus [4] and 0.5 µg/mL (≈ 1.01 µM) with Staphylococcus aureus [7]. For the same molecule, the PAE in the series on Staphylococcus aureus [5] was 2.04 h; in the series on Staphylococcus aureus [8], 1.65 h. The survival at 30 mg/kg in the series on Staphylococcus aureus [9] was determined as 20%. Also, in the series on Staphylococcus aureus [10], the Activity is listed as 0.77 log10CFU/g.
For the molecule `C=C[C@]1(C)C[C@@H](OC(=O)CSc2ccccc2NC(=O)Cn2cc(CN(CC)CC)nn2)[C@]2(C)[C@H](C)CC[C@]3(CCC(=O)[C@H]32)[C@@H](C)[C@@H]1O`, the MBC in the series with Staphylococcus aureus [1] was 0.25 µg/mL (≈ 0.368 µM); against Staphylococcus aureus [6], 0.5 µg/mL (≈ 0.735 µM); against Staphylococcus aureus [11], 0.5 µg/mL (≈ 0.735 µM); in the series with Escherichia coli [16], more than 32 µg/mL; with Staphylococcus aureus [12], 1 µg/mL (≈ 1.47 µM). Further, the MIC is 0.5 µg/mL (≈ 0.735 µM) with Staphylococcus aureus [2]; 0.5 µg/mL (≈ 0.735 µM) with Staphylococcus aureus [3]; 0.25 µg/mL (≈ 0.368 µM) with Staphylococcus aureus [4]; more than 32 µg/mL against Escherichia coli [13]; 0.25 µg/mL (≈ 0.368 µM) against Staphylococcus aureus [7]. In addition, the PAE is 1.84 h in the series with Staphylococcus aureus [5] and 1.81 h in the series on Staphylococcus aureus [8]. Further, in the series on Staphylococcus aureus [14], the outcome was Active. The Activity in the series on Staphylococcus aureus [15] was 99.9%. The Ratio in series [17] is reported as 1.
For the molecule `CC[C@]1(C)C[C@@H](OC(=O)CSc2nnc(N)[nH]2)[C@]2(C)[C@H](C)CC[C@]3(CCC(=O)[C@H]32)[C@@H](C)[C@@H]1O` [AZAMULIN], the IC50 (in general, the concentration that inhibits the measured activity by half) in [18] stood at 120 nM.
On to `C=C[C@]1(C)C[C@@H](OC(=O)CSc2ccccc2NC(=O)Cn2cc(CN(C)C)nn2)[C@]2(C)[C@H](C)CC[C@]3(CCC(=O)[C@H]32)[C@@H](C)[C@@H]1O`, for which the MBC in the series with Staphylococcus aureus [1] was 0.25 µg/mL (≈ 0.384 µM); with Staphylococcus aureus [6], 0.5 µg/mL (≈ 0.767 µM); against Staphylococcus aureus [11] it was 0.5 µg/mL (≈ 0.767 µM); with Escherichia coli [16] it was more than 32 µg/mL; against Staphylococcus aureus [12], 0.5 µg/mL (≈ 0.767 µM). Also, the MIC was 0.5 µg/mL (≈ 0.767 µM) in the series with Staphylococcus aureus [2]; 0.25 µg/mL (≈ 0.384 µM) in the series with Staphylococcus aureus [3]; 0.25 µg/mL (≈ 0.384 µM) with Staphylococcus aureus [4]; more than 32 µg/mL with Escherichia coli [13]; 0.25 µg/mL (≈ 0.384 µM) in the series on Staphylococcus aureus [7]. The results for the PAE in the series with Staphylococcus aureus [5] and in the series on Staphylococcus aureus [8] were 2.74 h and 2.03 h, respectively. In addition, in the series with Staphylococcus aureus [14], the result was Active. Moreover, the Activity is 99.9% with Staphylococcus aureus [15], 1.71 log10CFU/g in the series with Staphylococcus aureus [10] and “Non-Toxic” with RAW264.7. In the series with Staphylococcus aureus [9], the survival at 30 mg/kg amounted to 50%. The same molecule came in with an IC50 against Cytochrome P450 3A4 of 6.15 µM. For the same molecule, the Ratio in [17] turned out to be 1.

The values are drawn from ChEMBL document CHEMBL4765405, “Design, synthesis and biological activities of novel pleuromutilin derivatives with a substituted triazole moiety as potent antibacterial agents” (Eur J Med Chem, 2020).
